From ChEMBL document CHEMBL1131139, “Synthesis and antibacterial activity of ketolides (6-O-methyl-3-oxoerythromycin derivatives): a new class of antibacterials highly potent against macrolide-resistant and -susceptible respiratory pathogens” (1998)
≈ marks a conversion by molar mass, not a printed value.

Assays:
Escherichia coli = assay: In vitro inhibitory activity against Escherichia coli (250 UC5); assay type: functional
Method in brief: (§1)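 Two-fold agar dilution on Mueller-Hinton agar (pH 7.4). Inoculum from overnight plate cultures suspended in Mueller-Hinton broth, adjusted to 10^9 CFU/mL, diluted 1:200 and spotted by multipoint inoculator at about 10^4 CFU/spot. Plates incubated 37 °C for 20 h. MIC taken as lowest concentration with no visible growth.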

Haemophilus influenzae [1] = assay: In vitro inhibitory activity against Haemophilus influenzae (351CB12); assay type: functional; method in brief: as §1
Haemophilus influenzae [2] = assay: In vitro inhibitory activity against Haemophilus influenzae (351HT3); assay type: functional; method in brief: as §1
[3] = test system: Staphylococcus epidermidis; assay: In vitro inhibitory activity against Staphylococcus epidermidis (EryRi 012GO11i); assay type: functional; method in brief: as §1
Staphylococcus aureus [4] = assay: In vitro inhibitory activity against Staphylococcus aureus (011UC4); assay type: functional; method in brief: as §1
Staphylococcus aureus [5] = assay: In vitro inhibitory activity against Staphylococcus aureus (EryRi 011GO25i); assay type: functional; method in brief: as §1
Streptococcus pneumoniae [6] = assay: In vitro inhibitory activity against Streptococcus pneumoniae (032UC1); assay type: functional; method in brief: as §1
Streptococcus pneumoniae [7] = assay: In vitro inhibitory activity against Streptococcus pneumoniae (EryRc 030SJ1); assay type: functional; method in brief: as §1
Streptococcus pneumoniae [8] = assay: In vitro inhibitory activity against Streptococcus pneumoniae (EryRi 030SJ5i); assay type: functional; method in brief: as §1
Streptococcus pyogenes [9] = assay: In vitro inhibitory activity against Streptococcus pyogenes (02A1UC1); assay type: functional; method in brief: as §1
[10] = test system: Staphylococcus epidermidis; assay: In vitro inhibitory activity against Staphylococcus epidermidis (EryRc 011CB2)
Mus musculus [11] = assay: In Vivo evaluation for its effective dose against Haemophilus influenzae (351RD7 AmpR beta (+)); assay type: functional
Method in brief: (§2)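 Male Charles River CD1 mice, 20-22 g, 10 per dose group, infected intraperitoneally with 0.5 mL diluted overnight broth culture (physiological buffer or 5% hog mucine) at 10-100 times the minimal lethal dose. Compound suspended in carboxymethylcellulose, 0.5 mL given orally immediately and 4 h postinfection. Survival followed 8-10 days; ED50 (unitary dose protecting 50% from death) by Litchfield-Wilcoxon probit method.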

Mus musculus [12] = assay: In Vivo evaluation for its effective dose against Haemophilus influenzae (351GR1); assay type: functional; method in brief: as §2
Mus musculus [13] = assay: In Vivo evaluation for its effective dose against Haemophilus influenzae (351TO19 AmpR beta (-)); assay type: functional; method in brief: as §2
Mus musculus [14] = assay: In Vivo evaluation for its effective dose against Staphylococcus aureus (011GO25 EryRi.; assay type: functional; method in brief: as §2
Mus musculus [15] = assay: In Vivo evaluation for its effective dose against Staphylococcus aureus (011UC4).; assay type: functional; method in brief: as §2
Mus musculus [16] = assay: In Vivo evaluation for its effective dose against Streptococcus pneumoniae (030Cr29 EryRc); assay type: functional; method in brief: as §2
Mus musculus [17] = assay: In Vivo evaluation for its effective dose against Streptococcus pneumoniae (030MV2 EryRc); assay type: functional; method in brief: as §2
Mus musculus [18] = assay: In Vivo evaluation for its effective dose against Streptococcus pneumoniae (030RO1 EryRi); assay type: functional; method in brief: as §2
Mus musculus [19] = assay: In Vivo evaluation for its effective dose against Streptococcus pneumoniae (030SJ1 EryRc); assay type: functional; method in brief: as §2
Mus musculus [20] = assay: In Vivo evaluation for its effective dose against Streptococcus pneumoniae (030SJ6 EryRc); assay type: functional; method in brief: as §2
Mus musculus [21] = assay: In Vivo evaluation for its effective dose against Streptococcus pneumoniae (032UC1); assay type: functional; method in brief: as §2
Mus musculus [22] = assay: In Vivo evaluation for its effective dose against Streptococcus pyogenes (02A1UC1); assay type: functional; method in brief: as §2
Staphylococcus aureus [23] = assay: In vitro inhibitory activity against Staphylococcus aureus (EryRc 011CB20); assay type: functional; method in brief: as §1
Streptococcus pyogenes [24] = assay: In vitro inhibitory activity against Streptococcus pyogenes (02A1UC1)

Row | SMILES | MIC (Escherichia coli) [µg/mL] | MIC (Haemophilus influenzae [1]) [µg/mL] | MIC (Haemophilus influenzae [2]) [µg/mL] | MIC [3] [µg/mL] | MIC (Staphylococcus aureus [4]) [µg/mL] | MIC (Staphylococcus aureus [5]) [µg/mL] | MIC (Streptococcus pneumoniae [6]) [µg/mL] | MIC (Streptococcus pneumoniae [7]) [µg/mL] | MIC (Streptococcus pneumoniae [8]) [µg/mL] | also measured
1 | CC[C@H]1OC(=O)[C@H](C)C(=O)[C@H](C)[C@@H](O[C@@H]2O[C@H](C)C[C@H](N(C)C)[C@H]2O)[C@](C)(OC)C[C@@H](C)C(=O)[C@H](C)[C@H]2N(CCCCc3ccnc4ccccc34)C(=O)O[C@]12C | 40 (≈ 50.3 µM) | 1.2 (≈ 1.51 µM) | 1.2 (≈ 1.51 µM) | 0.15 (≈ 0.188 µM) | 0.04 (≈ 0.0503 µM) | 0.08 (≈ 0.101 µM) | 0.02 (≈ 0.0251 µM) | 1.2 (≈ 1.51 µM) | 0.02 (≈ 0.0251 µM) | MIC (Streptococcus pyogenes [9]): 0.02 µg/mL (≈ 0.0251 µM); MIC [10]: 40 µg/mL (≈ 50.3 µM)
2 | CC[C@H]1OC(=O)[C@H](C)C(=O)[C@H](C)[C@@H](O[C@@H]2O[C@H](C)C[C@H](N(C)C)[C@H]2O)[C@](C)(OC)C[C@@H](C)C(=O)[C@H](C)[C@H]2N(NCCCc3ccnc4ccccc34)C(=O)O[C@]12C | 40 (≈ 50.2 µM) | 0.6 (≈ 0.753 µM) | 0.6 (≈ 0.753 µM) | 0.04 (≈ 0.0502 µM) | 0.02 (≈ 0.0251 µM) | 0.08 (≈ 0.1 µM) | 0.02 (≈ 0.0251 µM) | 0.15 (≈ 0.188 µM) | 0.02 (≈ 0.0251 µM) | ED50 (Mus musculus [11]): 116 mg/kg; ED50 (Mus musculus [12]): 142 mg/kg; ED50 (Mus musculus [13]): 410 mg/kg; ED50 (Mus musculus [14]): 13 mg/kg; ED50 (Mus musculus [15]): 20 mg/kg; ED50 (Mus musculus [16]): 15 mg/kg; ED50 (Mus musculus [17]): 19 mg/kg; ED50 (Mus musculus [18]): 30 mg/kg; ED50 (Mus musculus [19]): 42 mg/kg; ED50 (Mus musculus [20]): 17 mg/kg; ED50 (Mus musculus [21]): 15.8 mg/kg; ED50 (Mus musculus [22]): 16 mg/kg; MIC (Staphylococcus aureus [23]): 40 µg/mL (≈ 50.2 µM); MIC (Streptococcus pyogenes [24]): 0.02 µg/mL (≈ 0.0251 µM)
